High-throughput results from PubChem.
The list is not random: actives were taken first. Their share in the collection is about 4.3%.
NF-kB expr up = compounds increasing NF-kB expression in human neuronal cells. fold change at 12.5 µM. NF-kB reporter expression; active compounds read high. 190,000 compounds, 1.6% hits; in the data active means fold change above about 3.3
FLuc inhib CS = Photinus pyralis luciferase inhibition counter-screen. P08659. ATPLite firefly luciferase biochemical luminescence, 10 min. inhibition, % at 10 µM. 200,000 compounds, 1.5% hits. AID 1006;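 active means inhibition above about 50% when tested at 10 µM, limit read from the data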
Target sequence (P08659 whole entry, looked up): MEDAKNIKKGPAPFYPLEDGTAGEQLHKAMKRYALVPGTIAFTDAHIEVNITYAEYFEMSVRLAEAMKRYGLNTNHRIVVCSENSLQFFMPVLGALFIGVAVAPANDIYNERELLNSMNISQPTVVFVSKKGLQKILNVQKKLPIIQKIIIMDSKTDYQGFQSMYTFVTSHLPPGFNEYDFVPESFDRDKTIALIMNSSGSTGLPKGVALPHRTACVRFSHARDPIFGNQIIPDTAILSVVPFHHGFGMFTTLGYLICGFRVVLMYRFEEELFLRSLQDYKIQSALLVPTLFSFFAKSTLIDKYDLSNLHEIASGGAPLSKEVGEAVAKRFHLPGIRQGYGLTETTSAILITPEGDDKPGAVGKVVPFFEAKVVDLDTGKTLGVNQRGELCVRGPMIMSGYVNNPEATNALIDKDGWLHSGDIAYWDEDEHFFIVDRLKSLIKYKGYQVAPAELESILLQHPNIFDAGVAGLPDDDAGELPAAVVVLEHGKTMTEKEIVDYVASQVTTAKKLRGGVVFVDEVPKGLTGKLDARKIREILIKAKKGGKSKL
STAT1 activator = activators of IFN-gamma induced STAT1 signaling | activation (% of control), % at 5.5 µM | NIH 3T3 STAT1-luciferase reporter, luminescence; 100% = IFN-gamma alone, no compound | AID 932 | 200,000 compounds, 2.6% hits;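 active means activation above the screen-wide mean activation plus 3 SD, cut at about 130% in these data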;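 further: raw ratio to IFN-gamma control signal so 100% means no change and 0% no light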
FLuc act counter = affects firefly luciferase, flagging false hits in luciferase stimulation screens. AID 1027. activation factor at 10 µM. P08659. ATPlite luciferase biochemical, luminescence, 10 min; 0 = ATP-free wells, 1 = DMSO control. 200,000 tested, under 10 active;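 active means luciferase activation factor, scaled between plate controls, of at least 2 with compound at 10 µM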
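System: luciferase plus luciferin reagent, cell-free; medium: PBS as buffer for the ATP substrate; dosing: test compounds dosed from 2 mM stocks in 100% DMSO; timing: 10 min post-reagent at room temperature; measured by: luminescence measurement of luciferase light output; evaluation: luciferase activation, seen as luminescence increase over controls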
APP 5'UTR act = APP 5'UTR luciferase reporter activation | SH-SY5Y APP 5'UTR luciferase reporter, luminescence; zero percent = DMSO vehicle wells | activation, % at 2 µM | 190,000 compounds, 1% hits | AID 1276;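 active means activation above a set limit, based on mean plus 3 SD of controls, cut at about 140% in these data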
STAT1 act conf = confirmation of STAT1 signaling activators | shares compounds with STAT1 activator | NIH 3T3 STAT1-luciferase reporter, IFN-gamma potentiation, luminescence; 100% = IFN-gamma EC80 alone, no compound | activation (% of control), % at 5.7 µM | 1,200 compounds, 97% hits | AID 1262;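 active means activation above a set limit carried over from the earlier primary STAT1 screen, cut at about 140% in these data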;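 further: simple ratio to median IFN-gamma plus DMSO wells so 0% means no light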
NFkB act = activates NF-kappaB, counter-screen to STAT1 activators; shares compounds with STAT1 activator; HEK293T NF-kB luciferase reporter, TNF-alpha stimulated, luminescence; 100% = TNF-alpha with vehicle only; activation (% of control), % at 5.7 µM; 1,200 compounds, 43% hits;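 active means activation above the mean of solvent-only control wells plus 3 SD, set per campaign, cut at about 130% in these data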;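 further: TNF-alpha given at a submaximal dose yielding about 80% of full reporter signal; values are well signal over median control so 100% means no change and 0% no light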
STAT3 act 2 = activates human STAT3, counter-screen to STAT1 activators. activation (% of control), % at 5.7 µM. shares compounds with STAT1 activator. 1,200 compounds, 46% hits. U3A cells STAT3-luciferase reporter, IL-6, luminescence; cells lack STAT1; 100 = IL-6 alone, no compound effect;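 active means activation above the solvent-only control well mean plus 3 SD, set per plate batch, cut at about 110% in these data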;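 further: 0% = no luminescence and 100% = median IL-6 plus DMSO wells; higher means more STAT3 reporter activation so hits are non-selective activators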
Numbers without * were called inactive; / = no result given.

SMILES | NF-kB expr up | FLuc inhib CS | STAT1 activator | FLuc act counter | APP 5'UTR act | STAT1 act conf | NFkB act | STAT3 act 2
N=C1c2ccccc2CN1NC(=O)c1ccccc1 | 1.19 | -4.1 | 103.3 | 1 | 38.0 | / | / | /
N=C1c2ccccc2CN1CC(=O)c1ccccc1 | 7.81* | 2.8 | 182.4* | 1 | 142.9* | 153.9* | 129.9 | 119.0*
Cc1cccc(-n2c(/C=C/c3ccc([N+](=O)[O-])o3)nc3ccccc3c2=O)c1 | 1.03 | -5.0 | 99.6 | 1.1 | / | / | / | /
Nc1ccccc1C(=O)OCC(=O)N1CCc2ccccc21 | 2.24 | 27.7 | 153.5* | 0.7 | 13.4 | 168.5* | 116.4 | 96.7
CN1C2CCC1/C(=C/c1ccccn1)C(=O)/C2=C\c1ccccn1 | 0.47 | -9.2 | 209.1* | 1.1 | -94.6 | 476.9* | 252.3* | 56.5
CCC(=O)N1N=C2C3CCN(CC3)C2C1c1ccc(C)cc1 (stereo unspecified) | 1.3 | 5.1 | 98.6 | 0.9 | -7.2 | / | / | /
CN1CC[C@]2(c3cccc(O)c3)Cc3nc4ccccc4cc3C[C@H]2C1 | / | 0.9 | / | 1 | / | / | / | /
CC(=O)Nc1ccccc1C(=O)OCc1ccc(F)cc1 | 0.97 | -9.9 | 174.6* | 1.1 | 6.0 | 124.5 | 109.0 | 97.5
C=CCN1C(=O)NC(=O)/C(=C/c2ccc(N(C)C)c(Br)c2)C1=O | 1.61 | -3.4 | 97.4 | 1 | 11.3 | / | / | /
N#CSCC(=O)N1c2ccccc2CCc2ccccc21 | 1.12 | -7.3 | 95.7 | 1.1 | -19.0 | / | / | /
O=c1c2ccccc2nc(/C=C/c2ccc([N+](=O)[O-])o2)n1-c1ccc(O)cc1 | 1.62 | -6.1 | 326.0* | 1.1 | -80.3 | 175.1* | 154.3* | 101.4
CC(=O)Nc1ccccc1C(=O)OCC(=O)c1ccc2c(c1)OCCO2 | 0.63 | 82.3* | 175.2* | 0.2 | 76.9 | 203.1* | 120.4 | 115.9*
